# Activity calls are given as the source filed them. No cut-off for these calls is given here.
# How the values were obtained:
# Enterococcus faecium [1] = assay: Antibacterial activity against vancomycin-resistant Enterococcus faecium 354 after 2 hrs
# Enterococcus faecium [2] = assay: Antibacterial activity against vancomycin-resistant Enterococcus faecium 356 after 2 hrs
# Priestia megaterium [3] = assay: Antibacterial activity against Bacillus megaterium ATCC 14581 by microdilution susceptibility assay in presence of 200 mM of sodium chloride; assay type: functional, organism-based
# Outline: (§1)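 Microdilution susceptibility assay in 10 mM sodium phosphate pH 7.4 with 0, 75, 150 or 200 mM NaCl. Activity relative to 0 mM NaCl (set to 1). Mean with standard deviation of two independent experiments, each in duplicate.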
# Priestia megaterium [4] = assay: Antibacterial activity against Bacillus megaterium ATCC 14581 after 2 hrs; assay type: functional
# Staphylococcus aureus [5] = assay: Antibacterial activity against methicillin-resistant Staphylococcus aureus after 2 hrs
# Staphylococcus aureus [6] = assay: Antibacterial activity against Staphylococcus aureus ATCC 12600 by microdilution susceptibility assay in presence of 75 mM of sodium chloride; assay type: functional
# Outline: (§2)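 Microdilution susceptibility assay in 10 mM sodium phosphate buffer, pH 7.4, with NaCl at 0, 75, 150 or 200 mM. Activity is expressed relative to the activity in buffer without NaCl, which is set to 1. Values are means with standard deviations of two independent experiments, each run in duplicate.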
# Escherichia coli [7] = assay: Antibacterial activity against vancomycin-resistant ESBL-producing Escherichia coli E4 after 2 hrs; assay type: functional
# Enterococcus faecalis = assay: Antibacterial activity against vancomycin-resistant Enterococcus faecalis ATCC 51299 after 2 hrs; assay type: functional
# Escherichia coli [8] = assay: Antibacterial activity against Escherichia coli DH5alpha by microdilution susceptibility assay in presence of 75 mM of sodium chloride; assay type: functional, DH5[alpha]
# Outline: as §2
# Enterococcus faecium [9] = assay: Antibacterial activity against vancomycin-resistant Enterococcus faecium G70 after 2 hrs
# Escherichia coli [10] = assay: Antibacterial activity against Escherichia coli DH5alpha after 2 hrs; assay type: functional, DH5[alpha]
# Klebsiella pneumoniae [11] = assay: Antibacterial activity against vancomycin-resistant ESBL-producing Klebsiella pneumoniae ATCC 700603 after 2 hrs; assay type: functional
# Staphylococcus aureus [12] = assay: Antibacterial activity against methicillin-resistant Staphylococcus aureus 344 after 2 hrs; assay type: functional
# Staphylococcus aureus [13] = assay: Antibacterial activity against Staphylococcus aureus ATCC 12600 assessed as destruction and detachment of peripheral cell wall at 410 uM after 1.5 hrs by transmission electron microscopy; assay type: functional, organism-based
# Outline: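 S. aureus grown to OD₆₀₀ 0.1, washed twice in 10 mM sodium phosphate pH 7.4 with 1% tryptic soy broth, concentrated to OD₆₀₀ 3.0 (~10⁸ bacteria/ml). Incubated with peptide at 41 or 410 μM for 1.5 h at 37°C with rocking; solvent-only control. CFU plated as growth check. Rest fixed 2 h 1:1 with 10% glutaraldehyde, examined by transmission electron microscopy.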
# [14] = Toxicity in human RBC assessed as hemolysis at 250 uM after 1 hr; assay type: cell-based; settings: erythrocyte
# Outline: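 Human red blood cells were exposed to peptide serially diluted twofold from 250 μM in 50 mM sodium phosphate-150 mM NaCl, pH 7.4, for 1 h. Distilled water gave maximal lysis; buffer with peptide solvent gave spontaneous lysis. Absorbance of diluted supernatants was read at 405 nm. Values are means of two independent experiments, each in duplicate.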
# Staphylococcus aureus [15] = assay: Antibacterial activity against Staphylococcus aureus ATCC 12600 after 2 hrs; assay type: functional
# Escherichia coli [16] = assay: Antibacterial activity against Escherichia coli DH5alpha by microdilution susceptibility assay in presence of 200 mM of sodium chloride; assay type: functional, organism-based; settings: DH5[alpha]
# Outline: as §1
# Staphylococcus aureus [17] = assay: Antibacterial activity against Staphylococcus aureus ATCC 12600 by microdilution susceptibility assay in presence of 200 mM of sodium chloride; assay type: functional, organism-based
# Outline: as §1
# Priestia megaterium [18] = assay: Antibacterial activity against Bacillus megaterium ATCC 14581 by microdilution susceptibility assay in presence of 75 mM of sodium chloride; assay type: functional
# Outline: as §2
# Staphylococcus aureus [19] = assay: Antibacterial activity against methicillin-resistant Staphylococcus aureus 358 after 2 hrs; assay type: functional
# Escherichia coli [20] = assay: Antibacterial activity against vancomycin-resistant ESBL-producing Escherichia coli E9 after 2 hrs; assay type: functional
# Klebsiella pneumoniae [21] = assay: Antibacterial activity against vancomycin-resistant ESBL-producing Klebsiella pneumoniae GF7 after 2 hrs; assay type: functional
# Enterococcus faecium [22] = assay: Antibacterial activity against vancomycin-resistant Enterococcus faecium G71 after 2 hrs
# Staphylococcus aureus [23] = assay: Antibacterial activity against methicillin-resistant Staphylococcus aureus ATCC 33393 after 2 hrs; assay type: functional
# Klebsiella pneumoniae [24] = assay: Antibacterial activity against vancomycin-resistant ESBL-producing Klebsiella pneumoniae GF1 after 2 hrs; assay type: functional
# Staphylococcus aureus [25] = assay: Antibacterial activity against methicillin-resistant Staphylococcus aureus ATCC 43300 after 2 hrs; assay type: functional
substance,measurement,setting,value
H-KPWRFRRAIRRVRWRKVAPYIPFVVKTVGKK-OH,LD90,Enterococcus faecium [1],0.2 µM
same,MBC,"Enterococcus faecium [1]; Enterococcus faecium, 354, 2 h",0.4 µM
same,LD90,Enterococcus faecium [2],0.2 µM
same,MBC,"Enterococcus faecium [2]; Enterococcus faecium, 356, 2 h",0.8 µM
same,Activity,Priestia megaterium [3],Active
same,LD90,Priestia megaterium [4],0.01 µM
same,MBC,"Priestia megaterium [4]; Priestia megaterium, ATCC 14581, 2 h",0.1 µM
same,LD90,Staphylococcus aureus [5],0.2 µM
same,MBC,"Staphylococcus aureus [5]; Staphylococcus aureus, 2 h",0.8 µM
same,fold change (FC),Staphylococcus aureus [6],4
same,LD90,Escherichia coli [7],0.1 µM
same,MBC,"Escherichia coli [7]; Escherichia coli, E4, 2 h",0.4 µM
same,LD90,Enterococcus faecalis,0.8 µM
same,MBC,"Enterococcus faecalis; Enterococcus faecalis, ATCC 51299, 2 h",1.6 µM
same,fold change (FC),Escherichia coli [8],2
same,LD90,Enterococcus faecium [9],0.2 µM
same,MBC,"Enterococcus faecium [9]; Enterococcus faecium, G70, 2 h",0.4 µM
same,LD90,Escherichia coli [10],0.1 µM
same,MBC,"Escherichia coli [10]; Escherichia coli, DH5[alpha], 2 h",0.2 µM
same,LD90,Klebsiella pneumoniae [11],0.2 µM
same,MBC,"Klebsiella pneumoniae [11]; Klebsiella pneumoniae, ATCC 700603, 2 h",0.8 µM
same,LD90,Staphylococcus aureus [12],0.2 µM
same,MBC,"Staphylococcus aureus [12]; Staphylococcus aureus, 344, 2 h",0.8 µM
same,Activity,Staphylococcus aureus [13],Active
same,Activity,[14],Non-toxic
same,LD90,Staphylococcus aureus [15],0.05 µM
same,MBC,"Staphylococcus aureus [15]; Staphylococcus aureus, ATCC 12600, 2 h",0.4 µM
same,Activity,Escherichia coli [16],Active
same,Activity,Staphylococcus aureus [17],Active
same,fold change (FC),Priestia megaterium [18],4
same,LD90,Staphylococcus aureus [19],0.2 µM
same,MBC,"Staphylococcus aureus [19]; Staphylococcus aureus, 358, 2 h",0.4 µM
same,LD90,Escherichia coli [20],0.05 µM
same,MBC,"Escherichia coli [20]; Escherichia coli, E9, 2 h",0.2 µM
same,LD90,Klebsiella pneumoniae [21],0.2 µM
same,MBC,"Klebsiella pneumoniae [21]; Klebsiella pneumoniae, GF7, 2 h",0.4 µM
same,LD90,Enterococcus faecium [22],0.2 µM
same,MBC,"Enterococcus faecium [22]; Enterococcus faecium, G71, 2 h",0.4 µM
same,LD90,Staphylococcus aureus [23],0.2 µM
same,MBC,"Staphylococcus aureus [23]; Staphylococcus aureus, ATCC 33393, 2 h",0.4 µM
same,LD90,Klebsiella pneumoniae [24],0.2 µM
same,MBC,"Klebsiella pneumoniae [24]; Klebsiella pneumoniae, GF1, 2 h",0.4 µM
same,LD90,Staphylococcus aureus [25],0.2 µM
same,MBC,"Staphylococcus aureus [25]; Staphylococcus aureus, ATCC 43300, 2 h",0.4 µM

# Reference: ChEMBL document CHEMBL1649280, “Activity of the novel peptide arminin against multiresistant human pathogens shows the considerable potential of phylogenetically ancient organisms as drug sources” (Antimicrob Agents Chemother, 2009)
